Screening data as filed in PubChem BioAssay.
This is a sample that favours compounds with a hit; in the whole collection about 4.6% have one here.
OX1R antag-1 – OX1R (human) antagonism | O43613 | OX1R-expressing cells, FRET antagonist read-out | inhibition, % at 6.6 µM | 330,000 compounds, 1.8% hits | AID 485270; in the data active means inhibition mostly above about 38%, no sharp cut-off; inactive means mostly below about 40%;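 further: 0% = agonist challenge alone and 100% = reference antagonist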
CHO parental Ca – counter-screen: ATP calcium response change in parental CHO cells. AID 463079. inhibition, % at 5.6 µM. parental CHO-K1, ATP-induced calcium, Fluo-8 fluorescence. 330,000 compounds, 0.63% hits;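 active means inhibition above that plate's mean sample inhibition plus 3 SD, cut at about 26% in these data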;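 further: 0% = ATP-challenged DMSO wells and 100% = DMSO wells without ATP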
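Test system: untransfected parental CHO cell line; also added: ATP stimulus; dosing: 5.6 µM, single dose; signal: calcium-sensitive Fluo-8 fluorescence; measure: percent inhibition of ATP-evoked calcium rise, normalized to controls; benchmarks: low control ATP plus DMSO, high control DMSO only; replication: one well per compound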
OX1R antag-2 – antagonists of human orexin 1 receptor; 330,000 compounds, 0.43% hits; O43613; inhibition, % at 5 µM; AID 434989; CHO/OX1R cells, Fluo-8 calcium fluorescence, orexin A;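 active means inhibition above its plate's threshold, mean inhibition of all tested compounds on the plate plus 3 SD, cut at about 37% in these data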;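 further: 0% = orexin A challenge wells and 100% = SB-334867-A antagonist wells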
TAAR1 agonist – human TAAR1 agonism; Q96RJ0; CHO RD-HGA16 TAAR1, Fluo-8 calcium fluorescence; vehicle wells 0%, saturating PEA agonist 100%; activation, % at 3 µM; 360,000 compounds, 0.99% hits;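 active means activation above the mean activation of all test compounds in the run plus 3 SD, cut at about 38% in these data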
Target sequence (Q96RJ0 whole entry, looked up): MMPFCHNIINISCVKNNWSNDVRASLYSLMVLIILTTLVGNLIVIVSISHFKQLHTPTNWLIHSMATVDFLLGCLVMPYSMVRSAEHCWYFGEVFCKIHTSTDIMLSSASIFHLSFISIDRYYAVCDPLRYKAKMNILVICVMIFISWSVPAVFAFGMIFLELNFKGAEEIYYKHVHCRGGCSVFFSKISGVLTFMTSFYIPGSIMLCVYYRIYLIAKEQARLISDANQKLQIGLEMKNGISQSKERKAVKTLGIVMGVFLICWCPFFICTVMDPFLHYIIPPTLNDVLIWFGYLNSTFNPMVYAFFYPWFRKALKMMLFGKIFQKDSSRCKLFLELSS
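Assay system: CHO-derived RD-HGA16 cells with stable Gα16 and human TAAR1; timing: 17-24 h seeding, 75 min 37 °C dye, 30 min RT; read-out: % activation from peak over basal fluorescence ratio, DMSO-to-PEA scaled; measured by: kinetic Fluo-8 calcium fluorescence; benchmarks: low control DMSO, high control PEA (EC100); doses: 3 µM single concentration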
GPR7 antag – blocks human GPR7 receptor signaling | inhibition, % at 4.4 µM | 290,000 compounds, 1.1% hits | P48145 | AID 1861 | GPR7-expressing cells, fluorescence antagonist assay; in the data active means inhibition above about 16%, passing the limit was not always enough;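 further: cells stimulated with the agonist NPW; 0% = agonist with vehicle and 100% = vehicle without agonist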
Target sequence (P48145 whole entry, looked up): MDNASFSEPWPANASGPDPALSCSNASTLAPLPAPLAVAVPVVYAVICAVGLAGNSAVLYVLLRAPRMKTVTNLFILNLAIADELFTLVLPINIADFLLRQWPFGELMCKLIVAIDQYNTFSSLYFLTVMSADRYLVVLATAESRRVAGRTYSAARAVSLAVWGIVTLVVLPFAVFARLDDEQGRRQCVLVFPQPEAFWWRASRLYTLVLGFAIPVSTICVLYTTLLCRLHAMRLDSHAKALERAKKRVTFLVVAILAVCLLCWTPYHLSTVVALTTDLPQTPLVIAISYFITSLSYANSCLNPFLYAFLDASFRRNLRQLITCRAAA
TAAR1 antag – antagonists of human TAAR1; Q96RJ0; CHO RD-HGA16 TAAR1, Fluo-8 calcium fluorescence, antagonist; inhibition, % at 3 µM; 360,000 compounds, 1.5% hits; AID 624466;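 active means inhibition above a per-plate cutoff, the mean inhibition of test compounds on that plate plus 3 SD, cut at about 49% in these data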;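 further: 0% = DMSO plus EC80 beta-PEA response and 100% = DMSO alone without agonist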
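Material: CHO RD-HGA16 cells bearing hTAAR1; compound dosing: one-point dosing, 3 µM nominal final; schedule: dye loading 75 min at 37 °C, then 30 min room temperature; measured by: calcium fluorescence with Fluo-8; control set: vehicle and agonist controls; replication: n of 1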
OX1R HTRF conf – OX1R (human) antagonism, HTRF confirmed; shares compounds with OX1R antag-1; OX1R-expressing cells, HTRF antagonist assay; inhibition, % at 6.6 µM; 1,800 compounds, 49% hits; in the data active means inhibition above about 55%;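 further: CHO cells expressing OX1R stimulated with orexin A at about EC80; 0% = agonist challenge alone and 100% = reference antagonist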
CHO-K1 HTRF – counter-screen for OX1R antagonists: effect in parental CHO-K1 cells | shares compounds with OX1R antag-1 | HTRF counterscreen | inhibition, % at 6.6 µM | 1,800 compounds, 48% hits | AID 493232; in the data active means inhibition above about 17%;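 further: 0% = agonist challenge with vehicle and 100% = vehicle alone without agonist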
* marks the source's active call; other numbers are inactive results; . = not tested or not shown; + = active, no number; ! = not confirmed by another sample.

SMILES	OX1R antag-1	CHO parental Ca	OX1R antag-2	TAAR1 agonist	GPR7 antag	TAAR1 antag	OX1R HTRF conf	CHO-K1 HTRF
COc1cccc(C(=O)N2CCn3c2nc2ccccc23)c1	4	-15	3	0	-9	7	.	.
CCN1CCN(C(=O)c2cc3cc4cc(OC)ccc4nc3s2)CC1	110*	-9	-16	3	3	-3	11	0
CC(C)c1ccc(/C=C/C(=O)NC(=S)NN2CCOCC2)cc1	.	.	.	3	-9	-14	.	.
COCCNC(=O)c1ccc2c(c1)S(=O)(=O)c1ccccc1C2=O	86*	0	-5	9	.	8	54	84*
CC1CC(=O)NN=C1c1ccc(N)c([N+](=O)[O-])c1 (centres undefined)	83*	-11	2	0	-8	-6	34	29*
O=C(Nc1cccc(-c2nc3ccccc3s2)c1)c1cccs1	81*	-17	7	3	-10	0	78*	6
Cc1ccc(S(=O)(=O)N(CC(=O)NCc2cccs2)c2ccccc2)cc1	.	.	.	2	.	-10	.	.
O=C(NCC1CCCCC1)c1ccc([N+](=O)[O-])cc1	27	2	-10	2	-4	1	.	.
COCCN1CCC(CNCc2c(C(=O)N3CCCCC3)nc3c(C)cccn23)C1 (centres undefined)	11	-19	-6	3	-15	-17	.	.
CCc1cc[n+](C2=C([O-])c3ccccc3C(=O)/C2=N\S(=O)(=O)c2cccs2)cc1	149*	-12	-17	3	-2	-7	56*	80*
O=C1C(Cl)=C(N2CCC(C(=O)O)CC2)C(=O)c2ccccc21	101*	-15	-7	.	-15	.	52	64*
O=c1[nH]cnc2nc(-c3ccccc3)c(-c3ccccc3)nc12	129*	-16	-5	2	7	3	34	23*
COc1ccccc1COCC(O)CN1CCCCC1CO (centres undefined)	-8	-19	-32	5	-12	-15	.	.
CC(=O)OCCNc1cc(SC(C)C)c2nonc2c1[N+](=O)[O-]	104*	-11	-25	1	-14	-20	46	72*
Fc1ccc(F)c(NC(=S)NCCc2ccccc2)c1	38	11	-7	3	-4	8	.	.
COc1ccc(-c2cc(C(F)(F)F)n3ncc(C(=O)O)c3n2)cc1OC	82*	-3	14	11	-1	-3	32	55*
O=C(CCN1C(=O)c2cccc3cccc(c23)C1=O)N1CCOCC1	80*	3	-13	2	-1	-9	45	64*
O=C1NC(=O)/C(=C\c2ccc(Oc3ccc([N+](=O)[O-])cn3)cc2)S1	77*	17	2	-1	9	-6	46	10
COc1ccc(C(C(=O)NC2CCCCC2)N2CCC3(CC2)OCCO3)cc1 (centres undefined)	89*	0	-3	9	-10	3	14	2
CN(C)c1ccc(/C=c2\sc3n(c2=O)CCCN=3)cc1	116*	-11	-13	18	-4	3	36	31*
Cc1ccc2nc3c(cc(C(=O)NCC4CCCO4)c(=N)n3CCCOC(C)C)c(=O)n2c1 (centres undefined)	82*	-7	-15	9	-6	-4	51	85*
Cc1nonc1C(=O)N/N=C/c1ccc([N+](=O)[O-])o1	144*	2	-8	8	-4	5	52	81*
CN1OC[C@@H]2CN(C(=S)Nc3ccc(C#N)cc3)[C@H](c3ccc(N4CCCCC4)cc3)C[C@@H]21	.	.	.	3	.	-16	.	.
C=CCNC(=O)c1cccc(C(F)(F)F)c1	6	-13	0	3	11	5	.	.
COc1cccc(NC(=O)CSc2c3c(nc4ccccc24)CCCC3)c1	51	-27	-6	4	10	17	.	.
SMILES	OX1R antag-1	CHO parental Ca	OX1R antag-2	TAAR1 agonist	GPR7 antag	TAAR1 antag	OX1R HTRF conf	CHO-K1 HTRF
COc1cc(/C=C/C(=O)OCC(=O)Nc2ccc(S(N)(=O)=O)cc2)ccc1O	13	15	8	1	-6	-14	.	.
N#CC(=C=[N-])c1nc2ccccc2nc1-[n+]1ccccc1	98*	-1	7	-1	-4	-2	64*!	79*
CC(NC(=O)COC(=O)c1ccc([N+](=O)[O-])o1)c1ccccc1 (centres undefined)	33	-7	-16	5	.	-20	.	.
COc1ccc(CCN(C)C(=S)NC(=O)c2ccc(F)cc2Cl)cc1OC	6	-19	-19	1	3	-3	.	.
Cc1cccn2c(=O)nc(SCC(=O)NC3CCCC3)nc12	20	-11	-10	1	.	-34	.	.
CCOc1ccc(N=Cc2ccc3ccccc3c2)cc1	2	-4	2	3	-8	1	.	.
CN1CCN(C2=C(NS(=O)(=O)c3ccccc3)C(=O)c3ccccc3C2=O)CC1	96*	-16	-23	.	-9	.	74*	90*
C/[N+]([O-])=C1\Cc2ccccc2C1=O	105*	-12	-16	13	0	-12	52	63*
O=C(CSc1ncn[nH]1)Nc1c(Br)cc([N+](=O)[O-])cc1Br	96*	-1	-5	2	-14	-4	41	45*
CCC(=O)Nc1ccc(C(=O)NNC(=O)c2cc([N+](=O)[O-])cc([N+](=O)[O-])c2)cc1	181*	5	-6	13	2	6	19	11
O=C(Nc1ccc(F)cc1F)C1CCCN1S(=O)(=O)c1cccc2nsnc12 (centres undefined)	77*	-7	4	0	-12	-5	59*	27*
CC(=O)Nc1ccc(C(=O)NNC(=O)c2cc([N+](=O)[O-])cc([N+](=O)[O-])c2)cc1	80*	-11	-3	7	-5	-7	49	73*
Cc1cc(C)cc(Nc2cc(=O)n(C3CCCCC3)c(=O)[nH]2)c1	19	-17	-6	10	1	22	.	.
COc1ccc(S(=O)(=O)Nc2c(C)n(C)n(-c3ccccc3)c2=O)cc1Br	5	-18	-23	3	-5	-1	.	.
COc1ccc(CC(=O)NCc2nnc(SCC(=O)Nc3cccc(F)c3)n2C)cc1	92*	-8	-8	-1	3	-2	17	-12
COc1ccc(OC)c(NC(=O)CSCc2cnn(-c3ccccc3)c2-n2cccc2)c1	78*	-24	18	3	3	13	77*	1
